Measurements from PMC9924264 (Journal of Medicinal Chemistry, 2023).

Columns and labels:
TGFBR1 (ALK5) = target: T1, TGFBR1 (ALK5) (Homo sapiens, UniProt P36897); experiment: ThermoFisher SelectScreen LanthaScreen assay; format: binding; conditions: ALK5 vs BMPR2
T1 sequence (P36897 34-503): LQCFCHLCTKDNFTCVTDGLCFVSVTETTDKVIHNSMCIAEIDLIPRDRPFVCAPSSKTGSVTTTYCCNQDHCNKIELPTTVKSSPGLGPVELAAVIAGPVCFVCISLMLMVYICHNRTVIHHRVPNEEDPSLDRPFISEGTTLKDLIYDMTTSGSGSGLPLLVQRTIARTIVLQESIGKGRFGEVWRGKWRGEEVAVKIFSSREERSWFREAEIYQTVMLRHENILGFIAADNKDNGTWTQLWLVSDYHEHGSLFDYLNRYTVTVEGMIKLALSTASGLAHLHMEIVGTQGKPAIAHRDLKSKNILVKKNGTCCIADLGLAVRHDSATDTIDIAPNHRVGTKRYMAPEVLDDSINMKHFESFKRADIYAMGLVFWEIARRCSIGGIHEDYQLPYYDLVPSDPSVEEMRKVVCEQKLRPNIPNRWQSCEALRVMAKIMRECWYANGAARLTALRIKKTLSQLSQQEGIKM

BMPR1B (ALK6) = BMPR1B (ALK6) (Homo sapiens, UniProt O00238); experiment: ThermoFisher SelectScreen LanthaScreen assay; format: binding; conditions: ALK6 vs BMPR2
[1] = Metabolic stability in mouse liver microsomes; format: in vitro ADME; conditions: compared with analogue (CDD-1115 for CDD-1281, CDD-1431 for CDD-1653)
BMPR2 = target: T2, BMPR2 (Homo sapiens, UniProt Q13873); experiment: ThermoFisher SelectScreen LanthaScreen assay; format: binding; conditions: than CDD-1115
T2 sequence (Q13873 27-1038): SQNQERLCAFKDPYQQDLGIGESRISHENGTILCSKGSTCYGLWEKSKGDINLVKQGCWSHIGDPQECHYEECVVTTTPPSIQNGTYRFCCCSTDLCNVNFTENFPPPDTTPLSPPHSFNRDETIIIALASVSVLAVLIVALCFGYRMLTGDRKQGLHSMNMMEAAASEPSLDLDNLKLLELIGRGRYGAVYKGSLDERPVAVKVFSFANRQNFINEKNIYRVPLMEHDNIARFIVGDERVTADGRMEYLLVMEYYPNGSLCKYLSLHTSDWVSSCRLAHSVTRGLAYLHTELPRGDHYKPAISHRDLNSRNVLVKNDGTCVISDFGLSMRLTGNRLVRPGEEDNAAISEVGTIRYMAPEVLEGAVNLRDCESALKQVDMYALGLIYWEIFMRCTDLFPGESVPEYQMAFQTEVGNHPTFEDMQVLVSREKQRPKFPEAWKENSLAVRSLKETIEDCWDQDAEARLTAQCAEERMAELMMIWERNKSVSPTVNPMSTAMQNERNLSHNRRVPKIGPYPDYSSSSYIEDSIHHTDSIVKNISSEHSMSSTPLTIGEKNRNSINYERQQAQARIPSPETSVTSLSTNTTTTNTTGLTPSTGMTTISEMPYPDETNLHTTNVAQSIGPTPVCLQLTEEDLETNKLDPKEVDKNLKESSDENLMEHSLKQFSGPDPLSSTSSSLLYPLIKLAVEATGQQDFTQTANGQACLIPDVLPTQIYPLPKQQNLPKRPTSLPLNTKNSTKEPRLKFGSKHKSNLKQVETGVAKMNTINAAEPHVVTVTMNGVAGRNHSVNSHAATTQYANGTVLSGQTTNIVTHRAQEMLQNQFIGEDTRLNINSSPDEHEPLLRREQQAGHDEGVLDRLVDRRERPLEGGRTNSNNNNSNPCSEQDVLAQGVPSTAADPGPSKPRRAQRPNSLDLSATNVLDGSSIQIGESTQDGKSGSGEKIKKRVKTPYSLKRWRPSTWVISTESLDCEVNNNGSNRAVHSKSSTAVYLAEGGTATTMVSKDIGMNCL

[2] = Metabolic stability in human liver microsomes; format: in vitro ADME; conditions: compared with analogue (CDD-1115 for CDD-1281, CDD-1431 for CDD-1653)
Summary of the method: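 Human liver microsomes (0.5 mg protein/mL) incubated at 37 °C with test compound (2.0 μM) and NADPH cofactor (1.0 mM). Samples taken at 0, 30 and 60 min, in duplicate. […] Half-life was compared with that of the paired structural analogue.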

BMPR1A (ALK3) = BMPR1A (ALK3) (Homo sapiens, UniProt P36894); experiment: ThermoFisher SelectScreen LanthaScreen assay; format: binding; conditions: ALK3 vs BMPR2
[3] = test system: pSMAD1/5 in human umbilical vein endothelial cells (HUVECs); experiment: pSMAD1/5 Western blot, BMP9-stimulated HUVECs; format: cell-based; conditions: 25 μM, 30 min pretreatment, 0.5 ng/mL BMP9 15 min
Summary of the method: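 HUVECs, about 3 × 10^5 per well, starved overnight in Kaighn's F-12 with 0.5% FBS and 30 μg/mL endothelial cell growth supplement. Pretreated with inhibitors for 30 min, then given 0.5 ng/mL BMP9 for 15 min. Lysed with protease and phosphatase inhibitors. SDS-PAGE immunoblot for pSMAD1/5, SMAD1, SMAD5 and GAPDH, with densitometry. n = 3 biological replicates; one-way ANOVA with Tukey post hoc test.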

BMPR1A (ALK3), sequence (P36894 24-532): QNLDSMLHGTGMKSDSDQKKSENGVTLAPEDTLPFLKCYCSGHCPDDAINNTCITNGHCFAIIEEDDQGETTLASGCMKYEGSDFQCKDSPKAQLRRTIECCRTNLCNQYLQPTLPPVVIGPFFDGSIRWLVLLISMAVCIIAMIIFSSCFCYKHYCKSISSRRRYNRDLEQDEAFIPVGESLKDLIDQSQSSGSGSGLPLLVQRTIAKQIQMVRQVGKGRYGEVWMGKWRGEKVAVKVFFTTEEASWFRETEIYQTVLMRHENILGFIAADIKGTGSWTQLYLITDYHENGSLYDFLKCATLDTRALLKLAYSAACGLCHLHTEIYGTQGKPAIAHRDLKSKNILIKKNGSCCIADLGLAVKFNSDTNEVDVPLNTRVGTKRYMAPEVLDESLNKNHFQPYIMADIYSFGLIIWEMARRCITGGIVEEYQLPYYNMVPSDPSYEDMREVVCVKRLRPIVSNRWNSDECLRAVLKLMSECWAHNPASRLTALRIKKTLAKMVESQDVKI
BMPR1B (ALK6), sequence (O00238 14-502): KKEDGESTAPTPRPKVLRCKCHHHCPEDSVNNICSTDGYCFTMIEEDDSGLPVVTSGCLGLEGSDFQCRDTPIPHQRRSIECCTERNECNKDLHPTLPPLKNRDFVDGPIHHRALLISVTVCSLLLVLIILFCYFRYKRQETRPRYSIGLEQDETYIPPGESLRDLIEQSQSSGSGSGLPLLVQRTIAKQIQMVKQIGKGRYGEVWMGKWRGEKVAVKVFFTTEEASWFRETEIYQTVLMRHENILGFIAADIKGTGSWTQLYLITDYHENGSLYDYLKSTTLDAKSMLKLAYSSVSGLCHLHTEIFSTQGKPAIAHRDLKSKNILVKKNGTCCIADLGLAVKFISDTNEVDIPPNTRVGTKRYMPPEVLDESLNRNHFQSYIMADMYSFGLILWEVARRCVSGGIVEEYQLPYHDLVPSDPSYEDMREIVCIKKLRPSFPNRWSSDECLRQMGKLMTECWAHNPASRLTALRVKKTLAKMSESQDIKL

- selectivity (TGFBR1 (ALK5)): >830×
- selectivity (BMPR1B (ALK6)): >830×
- fold increase of half-life in MLM [1]: 3.5 fold
- fold higher potency (IC50) (BMPR2): 1.5 fold
- fold increase of half-life in HLM [2]: 11.0 fold
- selectivity (BMPR1A (ALK3)): >830×
Structure (SMILES): NC(=O)c1cccc(CNC(=O)c2ccc3nc(-c4ccc5cnccc5c4)n(C4CCCC4)c3c2)c1 [CDD-1281, N-(3-Carbamoylbenzyl)-1-cyclopentyl-2-(isoquinolin-6-yl)-1H-benzo[d]imidazole-6-carboxamide]
- phosphorylation of SMAD1/5 (pSMAD1/5) [3]: significantly decreased
